This is an account of results in ChEMBL document CHEMBL4334444, “Studies of Jatrogossone A as a Reactive Oxygen Species Inducer in Cancer Cellular Models” (J Nat Prod, 2019).

Assay [1] deals with KOPN-8. Briefly: Cell cycle arrest in human KOPN8 cells assessed as increase in accumulation at S phase at 2 uM incubated for 24 hrs by propidium iodide staining based flow cytometric analysis. The assay is classed as functional. The essentials:
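KOPN-8 cells plated at 1.00 × 10^6 cells/plate and held 12 h at 37 °C in 5% CO2, then treated for 24 h. Cells were fixed in cold methanol, RNase-treated and stained with PI (50 μg/mL). Cell-cycle distribution by flow cytometry, with DMSO as vehicle control.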
(In general: A flow cytometer gives signals particle by particle.)

Assay [2] relates to MCF7. Briefly: Induction of ROS generation in human MCF7 cells at 10 to 30 uM incubated for 1 hr by CellROX green reagent based fluorescence assay. In kind it is functional, cell-based. Summed up:
(§1)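 CellROX green ROS assay: cells exposed 1 h at 37 °C (30 μM) with DMSO 0.5% (v/v) negative control, menadione 10 μM positive control, ± NAC (100 μM per figure legend). CellROX green added at 5 μM final, 30 min more; washed, fixed in 4% paraformaldehyde 15 min, fluorescence read at 485 ex/535 em. Mean and SD of at least three experiments; two-way ANOVA.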

In assay [3] the test system is U2OS. Briefly: Induction of ROS generation in human U2OS cells at 10 to 30 uM incubated for 1 hr by CellROX green reagent based fluorescence assay. The assay is classed as functional, cell-based. Summed up:
(§2)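 CellROX green assay in MCF-7 or U2OS cells. Cells were exposed to test compound for 1 h at 37 °C alongside 0.5% DMSO (negative control) and menadione 10–30 μM (positive control), with or without NAC (50–500 μM) as scavenger. CellROX was then added at 5 μM final for 30 min. Cells were PBS-washed, fixed in 4% paraformaldehyde for 15 min, and fluorescence read at 535 nm.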

For assay [4], the system named is MCF7. Description: Induction of ROS generation in human MCF7 cells at 10 to 30 uM incubated for 1 hr in presence of NAC by CellROX green reagent based fluorescence assay. In kind it is functional, cell-based. The essentials:
as §1

Assay [5] concerns U2OS. Description: Induction of ROS generation in human U2OS cells at 10 to 30 uM incubated for 1 hr in presence of NAC by CellROX green reagent based fluorescence assay. The assay is classed as functional, cell-based. Summed up: as §2
Assay [6] relates to MCF7. Briefly: Induction of apoptosis in human MCF7 cells assessed as increase in cleaved caspase 7 level at 30 uM by Western blot analysis. The assay is classed as functional, cell-based. The essentials: (§3)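 Western blot of KOPN-8 and MCF-7 lysates made in RIPA-type buffer (Tris pH 7.5, Triton X-100, deoxycholate, SDS) with protease and phosphatase inhibitors. 30 μg protein per lane was run on 4–12% Bis-Tris SDS-PAGE and transferred to nitrocellulose. Blots were probed for cleaved caspase-7 and PARP-1 and detected with IR-dye secondaries. Menadione served as positive control: 10 μM in KOPN-8, 30 μM in MCF-7. Blots are representative of three independent experiments.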
For orientation: In western blotting, separated proteins are transferred to a membrane and probed.

The test system of assay [7] is KOPN-8. Briefly: Induction of apoptosis in human KOPN8 cells assessed as increase in cleaved caspase 7 level at 10 uM by Western blot analysis. In kind it is functional, cell-based. Summed up:
as §3

Assay [8] has as its system KOPN-8. Description: Induction of apoptosis in human KOPN8 cells assessed as increase in cleaved PARP 1 level at 10 uM by Western blot analysis. In kind it is functional, cell-based. Summed up:
as §3

Assay [9] relates to MCF7. Description: Induction of apoptosis in human MCF7 cells assessed as increase in cleaved PARP 1 level at 30 uM by Western blot analysis. The assay is classed as functional, cell-based. Summed up:
as §3

Each structure is given as a SMILES string. Calls of active or inactive are those of the source. The rule behind the calls is not given here.

Take `CN[C@@H]1C[C@H]2O[C@@](C)([C@@H]1OC)n1c3ccccc3c3c4c(c5c6ccccc6n2c5c31)C(=O)NC4`: the outcome in the assay on KOPN-8 [1] was Active.

Turning to `CC1=CC(=O)c2ccccc2C1=O`, the outcome with MCF7 [2], with U2OS [3], in the assay with MCF7 [6], in the assay with KOPN-8 [7], in the assay on KOPN-8 [8] and in the assay on MCF7 [9] was Active. Also, the result in the assay with MCF7 [4] and with U2OS [5] was inactive.
